Measurements reported in ChEMBL document CHEMBL2069243, “Synthesis and SAR of pyridothiazole substituted pyrimidine derived HCV replication inhibitors” (Bioorg Med Chem Lett, 2012).

Tests used:
[1] = Cytotoxicity against human hepatoma cells assessed as decrease in GADPH RNA level after 3 days by Rt-PCR analysis; format: cell-based
[2] = Cytotoxicity against human hepatoma cells after 3 days by MTS assay; format: cell-based
Summary of the method: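 MTS cell proliferation assay on replicon cells handled as in the replicon activity assay (seeded one day before, 0.5% DMSO, 10% FBS, serial dilutions), read 3 days after dosing. CC50 is the concentration giving 50% inhibition relative to vehicle-treated cells.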

Hepatitis C virus [3] = test: Antiviral activity against Hepatitis C virus 1b con1 infected in human hepatoma cells assessed as decrease in replicon RNA level after 3 days by RT-PCR analysis; format: functional, organism-based, Hepacivirus hominis; settings: genotype 1b Con1, 72 h
Summary of the method: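 Con1 genotype 1b replicon cells were seeded at 5000 cells/well one day before treatment. Compound in DMSO was added (final 0.5% DMSO, 10% FBS) as 10 serial twofold dilutions in triplicate. Cells were harvested 3 days after dosing. Replicon RNA was quantified by real-time RT-PCR (Taqman), normalized to GAPDH RNA, and EC50 was calculated.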

[4] = AUC (0 to 6 hrs) in rat at 10 mg/kg, po; format: ADME, organism-based; design: time < 6 hr, dose 10 mg/kg, route oral; settings: plasma
Summary of the method: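 Rats were dosed orally at 10 mpk in 0.4% methylcellulose, n=2 per compound. Plasma was sampled at 8 time points up to 6 h, and exposure was reported as AUC0-6 h.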

[5] = Drug uptake in rat liver at 10 mg/kg, po at 6 hrs; format: ADME, organism-based; design: dose 10 mg/kg, route oral; settings: read-out: Drug uptake
Summary of the method: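 Rats were dosed orally at 10 mpk in 0.4% methylcellulose, n=2. Animals were sacrificed at 6 h, and liver was harvested and processed to measure compound concentration (liver C6 h).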

[6] = Clearance in dog at 3 mg/kg, po; format: ADME, organism-based, Canis lupus familiaris; design: dose 3 mg/kg, route oral; settings: in vivo
[7] = Half life in dog at 3 mg/kg, po; format: ADME, organism-based, Canis lupus familiaris; design: dose 3 mg/kg, route oral; settings: in vivo
[8] = AUC (0 to 24 hrs) in rat at 10 mg/kg, po; format: ADME, organism-based; design: time < 24 hr, dose 10 mg/kg, route oral; settings: plasma
[9] = Oral bioavailability in dog at 3 mg/kg; format: ADME, organism-based, Canis lupus familiaris; settings: in vivo
Cytochrome P450 2C9 = Cytochrome P450 2C9 (Homo sapiens, UniProt P11712); test: Inhibition of CYP2C9; format: ADME
Cytochrome P450 2C9, sequence (P11712 whole entry): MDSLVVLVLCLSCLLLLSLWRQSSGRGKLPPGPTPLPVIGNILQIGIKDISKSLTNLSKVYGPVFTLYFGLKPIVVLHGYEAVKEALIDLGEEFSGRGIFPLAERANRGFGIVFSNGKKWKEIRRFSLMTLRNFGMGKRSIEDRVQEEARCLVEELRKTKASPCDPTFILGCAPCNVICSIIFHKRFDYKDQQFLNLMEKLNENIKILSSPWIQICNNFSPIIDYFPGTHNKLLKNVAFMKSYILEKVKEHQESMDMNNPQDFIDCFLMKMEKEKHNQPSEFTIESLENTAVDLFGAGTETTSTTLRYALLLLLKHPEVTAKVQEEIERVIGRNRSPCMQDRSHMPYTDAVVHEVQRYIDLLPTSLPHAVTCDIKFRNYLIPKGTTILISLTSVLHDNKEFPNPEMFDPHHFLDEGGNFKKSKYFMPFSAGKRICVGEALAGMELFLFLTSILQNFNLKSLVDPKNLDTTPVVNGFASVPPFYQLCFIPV

[10] = Clearance in monkey at 3 mg/kg, po; format: ADME, organism-based, Macaca mulatta; design: dose 3 mg/kg, route oral; settings: rhesus monkey, in vivo
Cytochrome P450 2D6 = Cytochrome P450 2D6 (Homo sapiens, UniProt P10635); test: Inhibition of CYP2D6; format: ADME
Cytochrome P450 2D6, sequence (P10635 whole entry): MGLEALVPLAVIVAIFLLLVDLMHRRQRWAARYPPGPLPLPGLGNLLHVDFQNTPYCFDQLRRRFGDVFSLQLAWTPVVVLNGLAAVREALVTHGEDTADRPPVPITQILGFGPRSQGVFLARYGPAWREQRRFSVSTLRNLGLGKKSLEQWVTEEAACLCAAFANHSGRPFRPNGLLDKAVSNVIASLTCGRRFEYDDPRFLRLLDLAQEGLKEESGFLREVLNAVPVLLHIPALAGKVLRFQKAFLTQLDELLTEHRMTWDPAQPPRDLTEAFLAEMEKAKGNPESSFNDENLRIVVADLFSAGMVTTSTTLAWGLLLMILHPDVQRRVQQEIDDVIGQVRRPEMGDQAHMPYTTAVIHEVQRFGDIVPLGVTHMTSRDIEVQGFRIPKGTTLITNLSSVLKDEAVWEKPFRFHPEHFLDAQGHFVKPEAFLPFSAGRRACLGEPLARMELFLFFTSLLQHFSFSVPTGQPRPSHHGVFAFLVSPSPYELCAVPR

Cytochrome P450 3A4 = Cytochrome P450 3A4 (Homo sapiens, UniProt P08684); test: Inhibition of CYP3A4; format: ADME
Cytochrome P450 3A4, sequence (P08684 whole entry): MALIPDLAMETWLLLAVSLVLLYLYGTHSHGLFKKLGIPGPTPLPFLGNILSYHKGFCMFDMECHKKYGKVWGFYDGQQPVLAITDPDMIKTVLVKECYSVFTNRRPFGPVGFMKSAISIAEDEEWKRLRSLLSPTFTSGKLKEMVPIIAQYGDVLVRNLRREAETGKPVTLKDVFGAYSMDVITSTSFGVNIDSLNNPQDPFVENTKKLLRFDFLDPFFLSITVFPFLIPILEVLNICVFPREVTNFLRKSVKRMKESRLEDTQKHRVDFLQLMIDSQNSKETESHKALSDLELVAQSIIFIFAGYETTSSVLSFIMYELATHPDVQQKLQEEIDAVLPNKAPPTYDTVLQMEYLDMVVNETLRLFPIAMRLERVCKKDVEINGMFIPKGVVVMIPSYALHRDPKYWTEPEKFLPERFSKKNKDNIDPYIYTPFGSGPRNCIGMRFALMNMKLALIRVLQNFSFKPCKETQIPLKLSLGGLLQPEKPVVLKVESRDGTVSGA

Hepatitis C virus [11] = test: Antiviral activity against Hepatitis C virus 1a by replicon-based assay; format: functional, organism-based, Hepacivirus hominis; settings: subtype 1a
[12] = Oral bioavailability in monkey at 3 mg/kg; format: ADME, organism-based, Macaca mulatta; settings: rhesus monkey, in vivo
Hepatitis C virus [13] = test: Antiviral activity against Hepatitis C virus 2a by replicon-based assay; format: functional, organism-based, Hepacivirus hominis; settings: genotype 2a
[14] = Half life in monkey at 3 mg/kg, po; format: ADME, organism-based, Macaca mulatta; design: dose 3 mg/kg, route oral; settings: rhesus monkey, in vivo
[15] = Oral bioavailability in rat at 10 mg/kg; format: ADME, organism-based; settings: in vivo
[16] = AUC in dog at 3 mg/kg, po; format: ADME, organism-based, Canis lupus familiaris; design: dose 3 mg/kg, route oral; settings: plasma
Summary of the method: (§1)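 Oral dosing of the HCl salt at 3 mpk; plasma AUC reported in µM.h.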

[17] = Clearance in rat at 10 mg/kg, po; format: ADME, organism-based; design: dose 10 mg/kg, route oral; settings: in vivo
[18] = AUC in monkey at 3 mg/kg, po; format: ADME, organism-based, Macaca mulatta; design: dose 3 mg/kg, route oral; settings: rhesus monkey, plasma; summary of the method: as §1
[19] = Cytotoxicity against human hepatoma cells assessed as inhibition of [14C]thymidine incorporation after 3 days by TopCount analysis; format: cell-based
Summary of the method: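 Replicon cells were seeded in scintillating microplates one day before treatment. Compound dilutions in triplicate were added with [methyl-14C]-thymidine (final 0.5 uCi/mL) and incubated 3 days. Incorporated label was counted by scintillation proximity. DNA CC50 is the concentration giving 50% inhibition of thymidine incorporation versus vehicle-treated cells.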

[20] = Half life in rat at 10 mg/kg, po; format: ADME, organism-based; design: dose 10 mg/kg, route oral; settings: in vivo

Row | SMILES | EC50 (Hepatitis C virus [3]) | AUC(0-t) at 6 h [4] | concentration at 6 h [5] | CC50 at 72 h [1] | CC50 at 72 h [2] | CC50 at 72 h [19] | other results
1 | Cc1nc(N[C@H](C)c2ccc(OC(F)(F)F)cc2)nc(N[C@@H]2C[C@H](CO)[C@@H](O)[C@H]2O)c1-c1nc2c(CC(C)(C)C)nccc2s1 | 0.026 µM | 3.2 µM·h | 4400 ng/g | 10 µM | 13 µM | – | –
2 | Cc1nc(N[C@H](C)c2ccc(OC(F)(F)F)cc2)nc(N[C@@H]2C[C@H](CO)[C@@H](O)[C@H]2O)c1-c1nc2c(C3CCC3)nccc2s1 | 0.016 µM | 3.3 µM·h | 4900 ng/g | 5 µM | 5 µM | – | –
3 | Cc1nc(N[C@H](C)c2ccc(OC(F)(F)F)cc2)nc(N[C@@H]2C[C@H](CO)[C@@H](O)[C@H]2O)c1-c1nc2c(CCC#N)nccc2s1 | 0.034 µM | 0.4 µM·h | 16 ng/g | 12 µM | 12 µM | – | –
4 | CCc1nc(C)cc2sc(-c3c(C)nc(N[C@H](C)c4ccc(OC(F)(F)F)cc4)nc3N[C@@H]3C[C@H](CO)[C@@H](O)[C@H]3O)nc12 | 0.264 µM | 25 µM·h | 257 ng/g | 23 µM | 24 µM | – | –

Continued by falling EC50 (Hepatitis C virus [3]), values first:

Row | EC50 (Hepatitis C virus [3]) | AUC(0-t) at 6 h [4] | concentration at 6 h [5] | SMILES | CC50 at 72 h [1] | CC50 at 72 h [2] | CC50 at 72 h [19] | other results
5 | 0.06 µM | – | 11000 ng/g | Cc1nc(N[C@H](C)c2ccc(OC(F)(F)F)cc2)nc(N[C@@H]2C[C@H](CO)[C@@H](O)[C@H]2O)c1-c1nc2c(C3CC3)nccc2s1.Cl | 25 µM | > 25 µM | > 25 µM | CL/F [6]: 4.2 mL/min/kg; half-life [7]: 5.2 h; AUC(0-t) at 24 h [8]: 5.2 µM·h; bioavailability [9]: 32%; INH (Cytochrome P450 2C9): > 20 µM; CL/F [10]: 7.2 mL/min/kg; INH (Cytochrome P450 2D6): > 20 µM; INH (Cytochrome P450 3A4): > 20 µM; EC50 (Hepatitis C virus [11]): 0.4 µM; bioavailability [12]: 12%; EC50 (Hepatitis C virus [13]): 0.18 µM; half-life [14]: 4.4 h; bioavailability [15]: 18%; AUC [16]: 5.1 µM·h; CL/F [17]: 11 mL/min/kg; AUC [18]: 1.3 µM·h; half-life [20]: 5 h
6 | 0.043 µM | 5.6 µM·h | 9800 ng/g | Cc1cc2sc(-c3c(C)nc(N[C@H](C)c4ccc(OC(F)(F)F)cc4)nc3N[C@@H]3C[C@H](CO)[C@@H](O)[C@H]3O)nc2c(C)n1 | 20 µM | 12 µM | – | –
7 | 0.016 µM | 1.6 µM·h | 1800 ng/g | Cc1nc(N[C@H](C)c2ccc(OC(F)(F)F)cc2)nc(N[C@@H]2C[C@H](CO)[C@@H](O)[C@H]2O)c1-c1nc2cnccc2s1 | 25 µM | > 25 µM | 6 µM | –
8 | 0.016 µM | – | 2820 ng/g | Cc1nc(N[C@H](C)c2ccc(OC(F)(F)F)cc2)nc(N[C@@H]2C[C@H](CO)[C@@H](O)[C@H]2O)c1-c1nc2c(C)nccc2s1.Cl | 25 µM | > 25 µM | > 25 µM | CL/F [6]: 9.8 mL/min/kg; half-life [7]: 4.2 h; AUC(0-t) at 24 h [8]: 1.1 µM·h; bioavailability [9]: 31%; INH (Cytochrome P450 2C9): > 20 µM; CL/F [10]: 20 mL/min/kg; INH (Cytochrome P450 2D6): > 20 µM; INH (Cytochrome P450 3A4): > 20 µM; EC50 (Hepatitis C virus [11]): 0.07 µM; bioavailability [12]: 7%; EC50 (Hepatitis C virus [13]): 0.08 µM; half-life [14]: 3.3 h; bioavailability [15]: 15%; AUC [16]: 2.9 µM·h; CL/F [17]: 40 mL/min/kg; AUC [18]: 0.3 µM·h; half-life [20]: 2.5 h
